MrgX1 agonist – agonists of human MrgX1 receptor. Q96LB2. MrgX1-HEK293 cells, Fluo-4 calcium fluorescence, agonist mode; hits give high values. B-score at 10 µM. 0.44% of 310,000 active. AID 588627;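 active means calcium response B-score plate-corrected fluorescence ratio at least 3 library SD, with starting fluorescence B-score inside 5 SD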
Target sequence (Q96LB2 whole entry, looked up): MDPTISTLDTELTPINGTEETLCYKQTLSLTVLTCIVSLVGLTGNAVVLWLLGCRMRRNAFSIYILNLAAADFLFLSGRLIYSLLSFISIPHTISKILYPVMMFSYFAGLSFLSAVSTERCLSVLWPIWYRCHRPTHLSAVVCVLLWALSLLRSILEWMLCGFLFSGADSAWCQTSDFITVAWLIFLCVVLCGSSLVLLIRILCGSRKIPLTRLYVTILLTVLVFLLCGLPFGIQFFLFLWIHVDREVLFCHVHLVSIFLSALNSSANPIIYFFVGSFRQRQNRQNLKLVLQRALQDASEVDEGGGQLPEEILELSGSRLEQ
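Material: MrgX1-expressing HEK293 cells; input: 15,000 cells per well; doses: test compound given as first of three sequential additions; schedule: overnight plating before 1 h dye loading; technique: Fluo-4 NW calcium-flux fluorescence, kinetic read; evaluation: baseline-normalised fluorescence change ratio, B-scored; control set: plate-wise positive and negative controls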
MrgX1 antagonist – human MrgX1 receptor antagonism, primary screen | 1.3% of 310,000 active | B-score at 10 µM | Q96LB2 | MRGX1-HEK293 calcium flux, Fluo-4, BAM8-22 antagonism; hits give low values;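 active means calcium-response B-score plate-corrected more than 3 library SD below zero, starting fluorescence within 5 deviations, no agonist response on first addition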;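 further: peak minus trough fluorescence over baseline after final BAM8-22 challenge near maximal dose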
RGS4 act – potentiators or activators of RGS4. HEK293 M3R/inducible RGS4, carbachol calcium flux Fluo4; hits give low values. B-score at 10 µM. 0.92% of 310,000 active;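 active means B-score of the integrated calcium signal more than 4 SD below the library mean, with starting fluorescence not abnormally high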;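 further: negative B-score means reduced calcium response which marks RGS4 activation or potentiation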
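test system = HEK293 cells with stable M3R and inducible RGS4 | schedule = recording 10 s baseline at 1 Hz, 100 s post-agonist | technique = Fluo4-AM (2 µM) calcium-flux fluorescence, kinetic read | measure = Agonist-evoked peak-minus-minimum fluorescence over baseline, integrated ratio, B score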
RGS4 inh – human RGS4 inhibition; P49798; HEK293 M3R/RGS4 inducible, Fluo-4 calcium flux; hits give high values; triggered by carbachol at its EC20; B-score at 10 µM; 0.45% of 310,000 active; AID 463165;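 active means B-score, a plate-corrected calcium signal, over three deviations above library mean, with baseline fluorescence within five deviations of library mean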;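 further: RGS4 expression induced by doxycycline in cells with stable M3 receptor; B-score is computed from the integrated fluorescence ratio over baseline after carbachol; higher B-score means a larger calcium signal and so more RGS4 inhibition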
Target sequence (P49798 whole entry, looked up): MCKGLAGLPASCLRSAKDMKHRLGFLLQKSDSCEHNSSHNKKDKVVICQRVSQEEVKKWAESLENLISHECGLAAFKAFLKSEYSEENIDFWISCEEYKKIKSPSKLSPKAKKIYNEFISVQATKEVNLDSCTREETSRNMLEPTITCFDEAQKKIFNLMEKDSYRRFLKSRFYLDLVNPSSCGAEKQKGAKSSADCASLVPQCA
MrgX1 allo act – human MrgX1 positive allosteric modulation, primary screen | Q96LB2 | MrgX1-HEK293, Fluo-4 calcium flux, FDSS; hits give high values | B-score at 10 µM | 0.63% of 310,000 active | AID 588675;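 active means plate-corrected calcium response at least 3 library SD above typical, normal starting fluorescence, not activating the receptor alone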;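 further: compound read alongside a low EC10 to EC30 dose of BAM8-22 agonist; peak minus trough fluorescence over baseline measured at the second addition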
RGS4 activ val – RGS4 activation, validation assay; AID 602282; 89% of 1,100 active; shares compounds with RGS4 act; HEK293 M3R/RGS4 inducible, carbachol calcium flux Fluo4; inhibition, % at 10 µM;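 active means inhibition above 3 SD of the buffer control wells, cut at about 41% in these data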;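 further: signal is the integrated peak-minus-minimum Fluo4 fluorescence over baseline ratio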
M3R Ca counter – activity in cells without induced RGS4 expression; shares compounds with RGS4 act; HEK293 M3R non-induced RGS4, Fluo4 calcium flux; after carbachol challenge at its EC90; inhibition, % at 10 µM; 82% of 1,100 active; AID 602283;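 active means inhibition exceeding 3 SD of buffer-only control wells, cut at about 26% in these data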;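 further: percent drop in integrated peak-minus-baseline over baseline Fluo4 ratio after carbachol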
* = called active by the depositor; i = inactive; / = no result given. Most compounds without a hit are left out; they make up all but 3.5% or so of the library.

SMILES	MrgX1 agonist	MrgX1 antagonist	RGS4 act	RGS4 inh	MrgX1 allo act	RGS4 activ val	M3R Ca counter
CSc1nnc(-c2ccc(C(F)(F)F)nc2C)o1	i	i	i	i	i	/	/
Cc1ccc(S(=O)(=O)NC(C(=O)Oc2ccc3ccc(=O)oc3c2)c2ccccc2)cc1 (configuration not stated)	i	i	i	i	i	/	/
c1ccc2c(-c3nc(C4CCCCC4)no3)cc(-c3ccncc3)nc2c1	i	i	-9.43*	i	i	93.0*	84.8*
COC(=O)c1ccccc1NC(=O)N[C@@H](C)C(=O)OC	i	i	i	i	i	/	/
COc1ccc2c(C)c(CCC(=O)NCCCN3CCCC3=O)c(=O)oc2c1C	i	i	-8.9*	i	i	0.0	0.0
COC(=O)c1cc(NC(=O)CSc2nnc(N)s2)ccc1Cl	i	i	-14.1*	i	i	0.0	0.0
Cc1ccccc1CC1SC(N)=NC1=O (configuration not stated)	i	i	i	i	i	/	/
CC1CCCN(C(=O)COC(=O)c2cc(-c3cccs3)nn2-c2ccccc2)C1 (configuration not stated)	i	i	-10.2*	i	i	92.0*	69.8*
COC(=O)c1ccc(COC(=O)CNC(=O)c2cccs2)cc1	i	i	i	i	i	/	/
COc1cccc(C(=O)NCC2CCN(c3ccc(S(=O)(=O)N4CCOCC4)cc3)CC2)c1	i	i	-8.61*	i	i	91.5*	58.3*
COc1ccc(C(CNC(=O)C(C)(C)Oc2ccc(Cl)cc2)N2CCCCC2)cc1 (configuration not stated)	i	i	i	i	i	/	/
CN1CCN(CC(=O)Nc2c(C(=O)c3ccccc3)oc3ccccc23)CC1	i	i	-9.96*	i	i	70.0*	26.8*
CCc1ccc(OCCNC(=O)c2ccccc2SCc2ccccc2)cc1	i	i	-11.3*	i	i	94.0*	79.8*
C/C(=N\NC(=O)C1(C)CC1(Br)Br)c1cccc(NC(=O)c2ccc(C)o2)c1 (configuration not stated)	i	i	-12.1*	i	7.01*	91.5*	81.3*
CCOC(=O)C(CN1CCCC1)c1ccccc1 (configuration not stated)	i	i	i	i	i	/	/
Clc1ccc(OCCCCCN2CCCC2)c(Br)c1	i	i	-7.99*	i	i	89.0*	83.8*
COc1ccccc1C(CNC(=O)C(C)(C)Oc1ccc(Cl)cc1)N1CCCC1 (configuration not stated)	i	i	-8.85*	i	i	89.5*	25.8*
COC(=O)c1ccc(CNC(=O)CSc2nc3sc(C)c(C)c3c(=O)n2C)o1	i	i	-8.15*	i	i	50.5*	0.0
CCSc1nnc(NC(=O)C(NC(=O)c2ccc(Cl)cc2)C(C)C)s1 (configuration not stated)	i	i	-9.43*	i	i	0.0	0.0
COCCNC(=O)c1ccc(CN2CCc3ccccc3C2)cc1	i	i	i	i	i	/	/
O=C(CC1CCCC1)Nc1ccc(Br)cc1	i	i	i	i	i	/	/
COc1ccc(NC(=S)NC2CCCCC2)cn1	i	i	i	i	i	/	/
CCOC(=O)c1ccc(N2C(=O)c3n[nH]c(C)c3C2c2ccco2)cc1 (configuration not stated)	i	i	i	i	i	/	/
O=C(CN1CCN(Cc2ccccc2Cl)C1=O)NC1CCCCCCC1	i	i	i	i	i	/	/
Cc1ccc(C2C3=C(CC(C)(C)CC3=O)NC3=C2C(=O)c2ccccc23)cc1 (configuration not stated)	i	i	i	i	i	/	/
SMILES	MrgX1 agonist	MrgX1 antagonist	RGS4 act	RGS4 inh	MrgX1 allo act	RGS4 activ val	M3R Ca counter
CCCCS/C(=C(/C#N)C(N)=O)c1cc2c([nH]1)CCCC2	i	i	-8.19*	i	i	94.0*	92.3*
O=[N+]([O-])c1ccc(OCCCCCN2CCOCC2)cc1	i	i	i	i	i	/	/
NC(=O)CCN1CCN(Cc2nc(C(c3ccccc3)c3ccccc3)no2)CC1	i	i	-8.74*	i	i	92.5*	58.3*
COc1ccc(-c2noc(CN3CCCCC3c3nccn3C)n2)cc1 (configuration not stated)	i	i	-7.63*	i	i	66.0*	83.8*
Cc1nc(N2CCOCC2)nc(OCCN(C)C)c1[N+](=O)[O-]	i	i	i	i	i	/	/
COc1cccc(C(=O)C2CCCN(C/C=C/c3ccccc3OC)C2)c1 (configuration not stated)	i	i	i	i	i	/	/
CN(C)CCCOC(=O)C1c2ccccc2Oc2ccccc21	i	i	-8.46*	i	i	92.0*	90.8*
CCOC(=O)C1CCN(c2c(C(=O)c3ccccc3)cnc3ccc(CC)cc23)CC1	i	i	-7.7*	i	i	90.0*	42.8*
Cc1ccc(C2NC(=O)NC(O)(C(F)(F)F)C2C(=O)c2ccccc2)o1 (configuration not stated)	i	i	i	i	i	/	/
CSc1ccc(CNC(=O)CCn2ccc3cc(S(=O)(=O)N4CCCC4)ccc32)cc1	i	i	i	i	i	/	/
Fc1cccc(Cc2noc(CN3CCN(C4CCc5ccccc5C4)CC3)n2)c1 (configuration not stated)	i	i	-7.72*	i	i	92.5*	89.3*
COc1ccc(-c2csc3ncnc(N4CCN(CCO)CC4)c23)cc1	i	i	i	i	i	/	/
Nc1cc(OCC(F)(F)F)cc([N+](=O)[O-])c1	i	i	i	i	i	/	/
O=C(NCCc1ccccc1)C1=CCN(S(=O)(=O)c2ccccc2)CC1	i	i	i	i	i	/	/

Compound activity (PubChem BioAssay)
